Laboratory results: ChEMBL document CHEMBL4052607 (J Med Chem, 2017)
The source made the active and inactive calls. No cut-off for these calls is given here.

Assays:
D(3) dopamine receptor [1] = target: T1, D(3) dopamine receptor (Homo sapiens, UniProt P35462)
D(2) dopamine receptor [2] = target: T2, D(2) dopamine receptor (Homo sapiens, UniProt P14416); test: Antagonist activity at D2 long receptor (unknown origin) expressed in CHOK1 cells assessed as inhibition of dopamine induced beta-arrestin recruitment after 90 mins by DiscoveRx PathHunter assay; type: cell-based
T2 sequence (P14416 whole entry): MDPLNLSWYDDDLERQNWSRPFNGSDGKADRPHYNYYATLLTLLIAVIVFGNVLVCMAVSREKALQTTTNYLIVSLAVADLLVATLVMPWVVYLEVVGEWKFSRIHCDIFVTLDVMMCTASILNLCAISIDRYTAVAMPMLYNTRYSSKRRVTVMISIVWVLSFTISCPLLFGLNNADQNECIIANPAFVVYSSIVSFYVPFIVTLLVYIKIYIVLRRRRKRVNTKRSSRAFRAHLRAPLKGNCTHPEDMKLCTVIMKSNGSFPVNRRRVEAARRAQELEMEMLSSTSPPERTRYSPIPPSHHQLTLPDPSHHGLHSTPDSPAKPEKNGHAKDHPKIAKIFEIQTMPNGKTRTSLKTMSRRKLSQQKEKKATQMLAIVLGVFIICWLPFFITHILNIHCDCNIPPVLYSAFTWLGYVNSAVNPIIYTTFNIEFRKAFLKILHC

D(3) dopamine receptor [3] = target: T1, D(3) dopamine receptor; test: Displacement of [3H]N-methylspiperone from human D3 receptor expressed in HEK293 cell membranes after 1 hr by liquid scintillation counting analysis
D(2) dopamine receptor [4] = target: T2, D(2) dopamine receptor; test: Displacement of [3H]N-methylspiperone from human D2L receptor expressed in HEK293 cell membranes after 1 hr by liquid scintillation counting analysis
Summary of the method: (§1)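 Membranes from HEK293 cells stably expressing hD2R (long) or hD3R, 10 μg protein per tube, were incubated with 0.4 nM [3H]N-methylspiperone in EBSS with 0.2 mM sodium metabisulfite. Compound was tested over 13 half-log steps, 10 μM to 10 pM, in triplicate for 1 h at RT. Nonspecific binding was set with 10 μM (+)-butaclamol. Bound ligand was collected on PEI-soaked GF/B filters and counted by scintillation. Ki came from Cheng-Prusoff, at least 3 experiments.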

Homo sapiens = species on record: Homo sapiens; test: Selectivity ratio of Ki for human D2 receptor to Ki for human D3 receptor
Summary of the method: as §1

D(2) dopamine receptor [5] = target: T2, D(2) dopamine receptor; test: Agonist activity at D2 long receptor (unknown origin) expressed in CHOK1 cells assessed as beta-arrestin recruitment up to 30 uM after 90 mins by DiscoveRx PathHunter assay; type: cell-based
Summary of the method: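 Agonist mode in CHO-K1 cells expressing D2R long isoform fused to a β-galactosidase fragment, with β-arrestin-2 carrying the complementary fragment. Compound in PBS plus 0.2 μM sodium metabisulfite was preincubated 90 min at 37°C. PathHunter reagent was then added for 30 min at RT and luminescence read. RLU were normalized to the response at maximal dopamine.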

T1 sequence (P35462 whole entry): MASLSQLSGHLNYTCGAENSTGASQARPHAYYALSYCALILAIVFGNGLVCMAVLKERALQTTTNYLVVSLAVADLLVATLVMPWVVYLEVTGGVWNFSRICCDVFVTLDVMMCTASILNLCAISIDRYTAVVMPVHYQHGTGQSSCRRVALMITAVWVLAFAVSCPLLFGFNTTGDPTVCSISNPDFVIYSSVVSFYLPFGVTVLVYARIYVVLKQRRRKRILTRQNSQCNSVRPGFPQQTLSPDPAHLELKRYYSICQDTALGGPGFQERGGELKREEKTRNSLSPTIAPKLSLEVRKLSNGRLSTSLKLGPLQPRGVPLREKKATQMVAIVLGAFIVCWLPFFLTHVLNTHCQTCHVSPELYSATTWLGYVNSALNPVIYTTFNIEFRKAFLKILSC

SMILES | pKb (D(3) dopamine receptor [1]) | Kb (D(2) dopamine receptor [2]) [µM] | pKb (D(2) dopamine receptor [2]) | Ki (D(3) dopamine receptor [3]) [µM] | Ki (D(2) dopamine receptor [4]) [µM] | Ratio Ki (Homo sapiens) | Activity (D(2) dopamine receptor [5])
N#Cc1ccc2c(c1)CNCC2 | 5.49 | 4.27 | 5.37 | 1.52 | 11.4 | 7.5 | inactive
N#Cc1cccc(N2CCNCC2)c1 | 5.42 | 2.09 | 5.68 | 0.581 | 4.89 | 8.4 | inactive
N#Cc1ccc2c(c1)CCN(CC[C@H]1CC[C@H](NC(=O)c3ccnc4ccccc34)CC1)C2 |  |  |  |  |  |  | inactive
